Assay outcomes as filed in PubChem BioAssay.
Sampled rows, rich in hits. Any-hit rate of the full collection: about 4.7%.
ADAM10 inh: inhibits human ADAM10 | O14672 | recombinant ADAM10, EDANS/DABCYL FRET peptide cleavage, 3 h | inhibition, % at 7 µM | 370,000 tested, 0.62% active | AID 720582;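 active = inhibition above a per-campaign cutoff equal to the mean of compounds falling between control-based bounds plus 3 SD, cut at about 20% in these data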;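 also: 0% = DMSO wells while the 100% control is not disclosed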
SKN-1 block: inhibitors of C. elegans SKN-1 | inhibition, % at 21.8 µM | 360,000 tested, 0.49% active | AID 624304 | C. elegans VP596 Pgst-4::GFP/RFP ratio, acrylamide-induced, 24 h;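 active = interference check ratio from 0.5 to 1.5 plus GFP to RFP signal ratio inhibition reaching or exceeding a fixed threshold, cut at about 30% in these data, passing the limit was not always enough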
MPTP block: blocks calcium-induced mitochondrial swelling. inhibition, % at 10 µM. 360,000 tested, 1.4% active. isolated mouse mitochondria, Ca2+ swelling absorbance, 30 min;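 active = inhibition of 50% or more, scaled per plate between neutral and stimulator controls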;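 also: 0% = DMSO wells given calcium and 100% = 1 mM EGTA wells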
ADAM17 inh: ADAM17 inhibition, QFRET primary screen. P78536. recombinant ADAM17, EDANS/DABCYL FRET peptide cleavage. 370,000 tested, 0.83% active. inhibition, % at 6.95 µM;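 active = inhibition above the mean of compounds lying between control limits plus 3 SD, set per campaign, cut at about 8.5% in these data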;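 also: 0% = DMSO-only wells as the low control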
NR3A LBD binder: modulators (binders) of human NR3A ligand-binding domain; NR3A LBD differential scanning fluorimetry, Tm shift; 0% = protein alone, 100% = glycine-bound protein; Tm shift relative to glycine control, % at 25 µM; 340,000 tested, 2.5% active; AID 1259313;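 active = melting temperature shift of at least 10% of the positive control shift, at one fixed dose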
MT1-MMP act inh: blocks activation of human MT1-MMP | GFP/RFP ratio change, % at 20 µM | HT1080 RFP-PRO-GFP cells, GFP/RFP ratio fluorescence, overnight; percent of plate control window, DMSO zero | 360,000 tested, 0.061% active | P50281;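 active = GFP/RFP ratio change of at least 30% with cell ATP level not reduced by more than half and red fluorescence within 50% of control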
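Read-out: GFP/RFP fluorescence ratio; Test system: RFP-PRO-GFP reporter HT1080 cells; Compound dosing: single-point 20 µM compound, 1% DMSO; Times: overnight compound exposure at 37 °C.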
The depositor's hits bear a star; . = no result given.

SMILES	ADAM10 inh	SKN-1 block	MPTP block	ADAM17 inh	NR3A LBD binder	MT1-MMP act inh
COc1ccc(/C=C2\SC(=S)N(CCCC(=O)NNC(=O)c3ccccc3O)C2=O)cc1	-1	-4	4	0	6	6
COc1ccc(-c2nnc(-c3ccc(OCC(C)C)cc3)o2)cc1	2	6	1	-3	-6	3
O=C1Nc2c(c(=O)[nH]c(=O)n2-c2ccccc2)C1(Nc1ncccn1)C(F)(F)F (stereo not drawn)	3	15	0	0	0	4
Oc1ccc(-c2nnc(Nc3cccc(O)c3)c3ccccc23)cc1	0	9	3	-3	13*	4
FC(F)(F)c1cccc(-c2nc(-c3ccncc3)no2)c1	5	50*	0	1	-2	1
O=C(CSc1nc2ccccc2c(=O)[nH]1)Nc1ccc(N2CCOCC2)cc1	-15	-2	-1	2	17*	3
Cc1ccccc1NS(=O)(=O)c1ccc(NC(=O)c2nc3ncccn3n2)cc1	-3	3	-1	-4	8	-3
Cc1cc(NS(=O)(=O)c2ccc(NC(=O)Nc3cccc(C(F)(F)F)c3)cc2)no1	7	19	-1	0	22*	2
Cc1ccc(S(=O)(=O)N(C)C)cc1NC(=S)Nc1cccc2ccccc12	-92	19	2	-32	-4	3
CCCCn1c(/N=C/c2c[nH]c3ccccc23)nc2ccccc21	1	16	13	-2	23*	1
O=C(COC(=O)c1cc(NS(=O)(=O)c2cccs2)ccc1O)Nc1cc(Cl)ccc1Cl	-84	-6	7	-27	30*	0
Cc1ccc(C(=O)CC(=O)c2cc(Cl)ccc2O)cc1	-4	22	18	1	11*	6
O=C(Nc1cccc(Cl)c1)c1ccc(S(=O)(=O)NCC2CCCO2)cc1 (stereo not drawn)	13	8	0	1	21*	-1
COc1ccc(/C=N/NC(=O)c2ccco2)cc1COc1ccc(F)cc1	-9	12	0	-6	-24	5
COc1cc(/C=C/C(=O)CC(=O)/C=C/c2ccc(O)c(OC)c2)ccc1O	-5	7	7	-1	24*	-39
COc1ccc(C2(c3ccc(OC)cc3)NC(=O)N(CC(=O)NCC(C)c3ccccc3)C2=O)cc1 (stereo not drawn)	5	-14	0	6	25*	0
CCc1nnc(NC(=O)c2cccc(C(=O)Nc3nnc(CC)s3)n2)s1	-2	8	-10	-2	1	0
O=C(OCC(=O)N1N=C(c2ccc(Cl)cc2)CC1c1ccco1)c1ccco1 (stereo not drawn)	-5	6	1	-2	0	-2
Cc1nn(-c2nc3ccccc3s2)c(N)c1Sc1ccc(F)cc1	7	1	1	-1	15*	-1
O=C(N/N=C/c1ccncc1)C1CC1(c1ccccc1)c1ccccc1 (stereo not drawn)	13	3	3	3	0	-5
Cc1ccc(-c2noc(C3CCCN(S(=O)(=O)c4ccc5ccccc5c4)C3)n2)o1 (stereo not drawn)	14	2	-2	1	3	-3
CSc1ccc(Cl)c(C(=O)NCCOc2cc(C)ccc2C(C)C)c1	8	6	6	4	1	0
CCCCCCCCCNC(=O)[C@H](NC(=O)COc1ccccc1)[C@@H]1NC(C(=O)OC)C(C)(C)S1 (stereo partly drawn)	3	-14	0	1	0	-2
Cc1[nH]c(C)c(S(=O)(=O)N2CCN(c3ccccc3)CC2)c1C(=O)N1CCCC1	-3	-15	0	-2	2	1
COc1ccc(NC(=O)c2ccc3ccccc3n2)cc1S(=O)(=O)Nc1ccccc1Cl	4	15	0	3	16*	12
O=C1NC(=Nc2ccc(O)cc2)S/C1=C/c1ccco1	3	-2	-1	-4	13*	-4
COc1cc(NC(=O)c2csc(N)n2)cc(C(=O)Nc2cccc(C(F)(F)F)c2)c1	-2	2	-1	6	19*	8
